The structures appear in SMILES notation.

Data set [1] relates to Rattus norvegicus. The data set is described as follows: Antiinflammatory activity against carrageenan-induced hind paw edema in rat at 41 umol/kg, po after 3 hrs relative to flurbiprophen. Format: functional. The method in brief: (§1)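 Given orally to rats at a dose equimolar to 10 mg/kg (41 µmol/kg) of the reference drug. Paw-oedema % inhibition was calculated at both 3 h and 4 h after dosing.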

Data set [2] relates to Rattus norvegicus. As to the kind of experiment: Antiinflammatory activity against carrageenan-induced hind paw edema in rat at 41 umol/kg, po after 4 hrs relative to flurbiprophen. Format: functional. A digest of the protocol: as §1
The next data set has as its system Gastric mucosa. As to the kind of experiment: Inhibition of lipid peroxidation in mouse gastric mucosa tissue assessed as malondialdehyde level per 100 mg tissue relative to flurbiprophen. Type of data set: functional, tissue-based. The method in brief: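 Animals receive the oral dose used in the ulcerogenic study, equimolar to 30 mg/kg flurbiprofen. Lipid peroxidation in the tissue is read as MDA content in nmol per 100 mg tissue, given as mean ± SEM (n = 6). Comparison is against the standard by ANOVA with Dunnett's test.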

Data set [3] deals with Mus musculus. As to the kind of experiment: Ulcerogenic effect in mouse at 123 umol/kg, po relative to flurbiprophen. Format: toxicity, organism-based. To be noted: in vivo. The method in brief: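 Acute ulcerogenic test with oral dosing at an amount equimolar to 30 mg/kg flurbiprofen. Gastric damage is scored as a severity index, given as mean ± SEM (n = 6). Comparison is against the standard by ANOVA with Dunnett's multiple comparison test.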

Data set [4] has as its system Mus musculus. The data set is described as follows: Analgesic activity in mouse at 41 umol/kg, po by tail immersion method relative to flurbiprophen. Type of data set: functional. The method in brief:
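Tail-immersion test in mice, oral dose of 41 µmol/kg. Tail reaction time (s) was read before dosing (0 h) and 4 h after dosing. % inhibition was calculated relative to each animal's pre-treatment value. n = 6, compared by paired Student's t test.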

For the next data set, the system named is Liver. As to the kind of experiment: Hepatotoxicity in rat assessed as hepatocyte necrosis. To be noted: hepatocytes. Format: toxicity, tissue-based.

For the compound `COc1cc(OC)c(C2CC(c3ccc(-c4ccccc4)cc3)=NN2)c(OC)c1` (stereo not drawn), the Activity worked out at 80.7% in the data set on Rattus norvegicus [1], 82.45% with Rattus norvegicus [2], 5.58 nmol in the data set on Gastric mucosa and 28.6% with Mus musculus [4]. Besides, the UI in the data set on Mus musculus [3] is reported as 0.833.
Turning to `O=C(c1ccccc1)N1N=C(c2ccc(-c3ccccc3)cc2)CC1c1ccc(Cl)cc1` (stereo not drawn), the Activity is listed as 35.08% in the data set on Rattus norvegicus [1] and 42.1% in the data set on Rattus norvegicus [2].
Taken in the same sequence, the figures for `COc1ccc(C2CC(c3ccc(-c4ccccc4)cc3)=NN2)cc1OC` (stereo not drawn) were 35.08% and 40.35%.
In the case of `Cc1ccc(C2CC(c3ccc(-c4ccccc4)cc3)=NN2)cc1` (stereo not drawn), the Activity was 73.69% in the data set on Rattus norvegicus [1]; 82.45% with Rattus norvegicus [2]; 5.04 nmol in the data set on Gastric mucosa; “Non-toxic” in the data set with Liver; 72.9% in the data set with Mus musculus [4]. Further, in the data set with Mus musculus [3], the UI came out at 0.5.
`COc1ccc(C2CC(c3ccc(-c4ccccc4)cc3)=NN2C(=O)c2ccccc2)cc1` (stereo not drawn): the figures for the Activity with Rattus norvegicus [1] and in the data set on Rattus norvegicus [2] were 40.34% and 47.36%, respectively.
On the same counts, the results for `Clc1ccccc1C1CC(c2ccc(-c3ccccc3)cc2)=NN1` (stereo not drawn) are 31.57% and 31.57%.
On the same counts, the results for `O=C(c1ccccc1)N1N=C(c2ccc(-c3ccccc3)cc2)CC1c1ccccc1` (stereo not drawn) are 28.06% and 33.32%.
Turning to `COc1ccc(C2CC(c3ccc(-c4ccccc4)cc3)=NN2C(=O)c2ccccc2)cc1OC` (stereo not drawn), the Activity in the data set with Rattus norvegicus [1] turned out to be 28.06%; with Rattus norvegicus [2], 35.08%.
Taken in the same sequence, the figures for `O=C(c1ccccc1)N1N=C(c2ccc(-c3ccccc3)cc2)CC1c1ccccc1Cl` (stereo not drawn) were 31.57% and 38.59%.
Taken in the same sequence, the figures for `c1ccc(-c2ccc(C3=NNC(c4ccccc4)C3)cc2)cc1` (stereo not drawn) were 35.08% and 38.6%.
`CC(C(=O)O)c1ccc(-c2ccccc2)c(F)c1` (stereo not drawn) [FLURBIPROFEN]: the Activity in the data set with Rattus norvegicus [1] came out at 73.68%; in the data set with Rattus norvegicus [2], 80.69%; in the data set on Gastric mucosa, 7.51 nmol; with Mus musculus [4] it was 69.5%. Further, the UI in the data set with Mus musculus [3] was determined as 1.666.
As to `COc1cc(OC)c(C2CC(c3ccc(-c4ccccc4)cc3)=NN2C(=O)c2ccccc2)c(OC)c1` (stereo not drawn), the Activity was 73.68% in the data set on Rattus norvegicus [1]; 75.38% in the data set on Rattus norvegicus [2]; 5.18 nmol in the data set on Gastric mucosa; “Non-toxic” with Liver; 43.2% in the data set with Mus musculus [4]. In the data set on Mus musculus [3], this compound had a UI of 0.583.
As for `Clc1ccc(C2CC(c3ccc(-c4ccccc4)cc3)=NN2)cc1` (stereo not drawn), the Activity in the data set on Rattus norvegicus [1] is reported as 22.8%; in the data set with Rattus norvegicus [2] it was 28.06%.
On the same counts, the results for `Cc1ccc(C2CC(c3ccc(-c4ccccc4)cc3)=NN2C(=O)c2ccccc2)cc1` (stereo not drawn) are 29.82% and 31.57%.
Take `CN(C)c1ccc(C2CC(c3ccc(-c4ccccc4)cc3)=NN2C(=O)c2ccccc2)cc1` (stereo not drawn): the Activity in the data set with Rattus norvegicus [1] was 33.32%; in the data set on Rattus norvegicus [2], 35.08%.
Taken in the same sequence, the figures for `CN(C)c1ccc(C2CC(c3ccc(-c4ccccc4)cc3)=NN2)cc1` (stereo not drawn) were 33.33% and 36.84%.
With `COc1ccc(C2CC(c3ccc(-c4ccccc4)cc3)=NN2)cc1` (stereo not drawn), the Activity worked out at 35.08% with Rattus norvegicus [1] and 36.83% with Rattus norvegicus [2].

These data come from ChEMBL document CHEMBL1143162, “Synthesis and pharmacological evaluation of pyrazoline derivatives as new anti-inflammatory and analgesic agents” (Bioorg Med Chem Lett, 2008).
